Assay results reported in paper PMC7717620 (Nucleosides, nucleotides & nucleic acids, 2019).
Entries after “also recorded” stand apart in the source; their conditions may differ.

Experiments:
human cardiomyocytes [1] = test: cellular accumulation and metabolism in human cardiomyocytes; type: in vitro ADME; settings: 10 μM
[2] = test system: HCV genotype 1 b RNA replication; test: subgenomic HCV replicon system, inhibition of HCV RNA replication in Huh-7 cells; type: cell-based, hepatitis C virus; settings: HCV genotype 1 b subgenomic replicon
Outline: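 HCV genotype 1b subgenomic replicon in Huh-7 cells. HCV RNA and cellular ribosomal RNA were extracted and amplified, so replication and cytotoxicity were read in the same cells.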

human cardiomyocytes [3] = test: recording of human cardiomyocyte beating patterns; type: cell-based; settings: for change in beating rate or rhythm of cardiomyocytes (observation): up to 48 h
[4] = test system: primary human hepatocytes; test: intracellular metabolism in primary human hepatocytes; type: in vitro ADME; settings: 50 μM, 4 h
Huh-7 cells = test: intracellular metabolism in Huh-7 cells; type: in vitro ADME, human; settings: Huh-7, 50 μM, 4 h
primary rat hepatocytes = test: intracellular metabolism in primary rat hepatocytes; type: in vitro ADME; settings: 50 μM, 4 h
[5] = test system: primary mouse hepatocytes; test: intracellular metabolism in primary mouse hepatocytes; type: in vitro ADME; settings: 50 μM, 4 h
[6] = test system: primary monkey hepatocytes; test: intracellular metabolism in primary monkey hepatocytes; type: in vitro ADME; settings: 50 μM, 4 h
HepG2 cells = test: intracellular metabolism in HepG2 cells; type: in vitro ADME, human; settings: HepG2, 50 μM, 4 h
primary dog hepatocytes = test: intracellular metabolism in primary dog hepatocytes; type: in vitro ADME; settings: 50 μM, 4 h
patients = settings: of the 34 patients treated, phase IIb; cited from earlier work
monkey heart and kidney = settings: three weeks post a three-week dosing (week 6); cited from earlier work
[7] = all three concentrations (2, 10 and 50 μM)

CC(C)(CO)C(=O)SCCOP(=O)(NCc1ccccc1)OC[C@H]1O[C@@H](n2cnc3c(=O)[nH]c(N)nc32)[C@](C)(O)[C@@H]1O (mixture of isomers) [IDX-184, S-(2-(((((2R,3R,4R,5R)-5-(2-Amino-6-oxo-1,6-dihydro-9H-purin-9-yl)-3,4-dihydroxy-4-methyltetrahydrofuran-2-yl)methoxy)(benzylamino)phosphoryl)oxy)ethyl) 3-hydroxy-2,2-dimethylpropanethioate]
Intracellular concentration in human cardiomyocytes: Prodrugs (human cardiomyocytes [1]; 4 h): 21 ± 1 pmol/10^6 cells
Intracellular concentration in human cardiomyocytes: Prodrugs (human cardiomyocytes [1]; 8 h): 9.8 ± 1.4 pmol/10^6 cells
intact prodrug level, times lower than BMS-986094 (human cardiomyocytes [1]; human cardiomyocytes, 8 h): 83 times
Replicon Huh-7 EC50 [2]: sub-micromolar
Beating rate of human cardiomyocytes (human cardiomyocytes [3]; 2 μM, 2 h): 32.0 ± 0 beats/minute
Beating rate of human cardiomyocytes (human cardiomyocytes [3]; 2 μM, 4 h): 31.5 ± 0.7 beats/minute
Beating rate of human cardiomyocytes (human cardiomyocytes [3]; 2 μM, 8 h): 37.0 ± 1.4 beats/minute
Beating rate of human cardiomyocytes (human cardiomyocytes [3]; 2 μM, 12 h): 36.0 ± 1.4 beats/minute
Beating rate of human cardiomyocytes (human cardiomyocytes [3]; 2 μM, 24 h): 32.5 ± 0.7 beats/minute
Beating rate of human cardiomyocytes (human cardiomyocytes [3]; 2 μM, 48 h): 24.0 ± 1.4 beats/minute
Beating rate of human cardiomyocytes (human cardiomyocytes [3]; 10 μM, 2 h): 30.0 ± 1.4 beats/minute
Beating rate of human cardiomyocytes (human cardiomyocytes [3]; 10 μM, 4 h): 30.0 ± 0 beats/minute
Beating rate of human cardiomyocytes (human cardiomyocytes [3]; 10 μM, 8 h): 34.0 ± 0 beats/minute
Beating rate of human cardiomyocytes (human cardiomyocytes [3]; 10 μM, 12 h): 34.0 ± 1.4 beats/minute
Beating rate of human cardiomyocytes (human cardiomyocytes [3]; 10 μM, 24 h): 31.0 ± 1.4 beats/minute
Beating rate of human cardiomyocytes (human cardiomyocytes [3]; 10 μM, 48 h): 25.0 ± 1.4 beats/minute
Beating rate of human cardiomyocytes (human cardiomyocytes [3]; 50 μM, 2 h): 33.0 ± 0 beats/minute
Beating rate of human cardiomyocytes (human cardiomyocytes [3]; 50 μM, 4 h): 31.5 ± 0.7 beats/minute
Beating rate of human cardiomyocytes (human cardiomyocytes [3]; 50 μM, 8 h): 34.5 ± 0.7 beats/minute
Beating rate of human cardiomyocytes (human cardiomyocytes [3]; 50 μM, 12 h): 34.5 ± 0.7 beats/minute
Beating rate of human cardiomyocytes (human cardiomyocytes [3]; 50 μM, 24 h): 34.5 ± 4.9 beats/minute
Beating rate of human cardiomyocytes (human cardiomyocytes [3]; 50 μM, 48 h): 27.5 ± 0.7 beats/minute
change in beating rate or rhythm of cardiomyocytes (observation) (human cardiomyocytes [3]; [7]): no obvious beating rate change; also recorded: no apparent change in beating; also recorded: no apparent changes to beat rate or rhythm
Intracellular concentration: Prodrugs [4]: 160 ± 18 pmol/10^6 cells
Intracellular concentration: Prodrugs (Huh-7 cells): 11 ± 1 pmol/10^6 cells
Intracellular concentration: Prodrugs (primary rat hepatocytes): 1,100 ± 471 pmol/10^6 cells
Intracellular concentration: Prodrugs [5]: 220 ± 3 pmol/10^6 cells
Intracellular concentration: Prodrugs [6]: 75 ± 3 pmol/10^6 cells
Intracellular concentration: Prodrugs (HepG2 cells): 21 ± 1 pmol/10^6 cells
Intracellular concentration: Prodrugs (primary dog hepatocytes): 110 ± 2 pmol/10^6 cells

COc1nc(N)nc2c1ncn2[C@@H]1O[C@H](COP(=O)(N[C@@H](C)C(=O)OCC(C)(C)C)Oc2cccc3ccccc23)[C@@H](O)[C@@]1(C)O (stereo partly drawn) [BMS-986094, Neopentyl ((((2R,3R,4R,5R)-5-(2-amino-6-methoxy-9H-purin-9-yl)-3,4-dihydroxy-4-methyltetrahydrofuran-2-yl)methoxy)(naphthalen-1-yloxy)phosphoryl)-L-alaninate]
Intracellular concentration in human cardiomyocytes: NTP (triphosphate of N) (human cardiomyocytes [1]; 4 h): BLOQ
Intracellular concentration in human cardiomyocytes: Prodrugs (human cardiomyocytes [1]; 4 h): 800 ± 118 pmol/10^6 cells
Intracellular concentration in human cardiomyocytes: NTP (triphosphate of N) (human cardiomyocytes [1]; 8 h): BLOQ
Intracellular concentration in human cardiomyocytes: Prodrugs (human cardiomyocytes [1]; 8 h): 810 ± 80 pmol/10^6 cells
level of intact prodrug, fold higher than DAPN-PD (human cardiomyocytes [1]; human cardiomyocytes, 4 h): 11 fold
level of intact prodrug, fold higher than IDX-184 (human cardiomyocytes [1]; human cardiomyocytes, 4 h): 37 fold
deaths (patients): one death
patients with some evidence of cardiac dysfunction (patients): 14
Beating rate of human cardiomyocytes (human cardiomyocytes [3]; 2 μM, 2 h): 31.0 ± 0 beats/minute
Beating rate of human cardiomyocytes (human cardiomyocytes [3]; 2 μM, 4 h): 30.5 ± 0.7 beats/minute
Beating rate of human cardiomyocytes (human cardiomyocytes [3]; 2 μM, 8 h): 34.5 ± 0.7 beats/minute
Beating rate of human cardiomyocytes (human cardiomyocytes [3]; 2 μM, 12 h): 36.0 ± 0 beats/minute
Beating rate of human cardiomyocytes (human cardiomyocytes [3]; 2 μM, 24 h): 32.5 ± 0.7 beats/minute
Beating rate of human cardiomyocytes (human cardiomyocytes [3]; 2 μM, 48 h): 26.5 ± 0.7 beats/minute
change in beating rate or rhythm of cardiomyocytes (observation) (human cardiomyocytes [3]; 2 μM): no clear change in beating rate or rhythm
Beating rate of human cardiomyocytes (human cardiomyocytes [3]; 10 μM, 2 h): 31.0 ± 0 beats/minute
Beating rate of human cardiomyocytes (human cardiomyocytes [3]; 10 μM, 4 h): 31.0 ± 0 beats/minute
Beating rate of human cardiomyocytes (human cardiomyocytes [3]; 10 μM, 8 h): 35.0 ± 0 beats/minute
Beating rate of human cardiomyocytes (human cardiomyocytes [3]; 10 μM, 12 h): 36.0 ± 0 beats/minute
Beating rate of human cardiomyocytes (human cardiomyocytes [3]; 10 μM, 24 h): 34.5 ± 0.7 beats/minute
Beating rate of human cardiomyocytes (human cardiomyocytes [3]; 10 μM, 48 h): 35.5 ± 2.1 beats/minute
change in beating rate or rhythm of cardiomyocytes (observation) (human cardiomyocytes [3]; 10 μM): changes to both beat rate and rhythm were noted; also recorded: higher beating rates were observed starting from 12 h
time until cardiomyocytes stopped beating (human cardiomyocytes [3]; 50 μM): ≤ 2 h
Beating rate of human cardiomyocytes (human cardiomyocytes [3]; 50 μM, 2 h): 0 ± 0 beats/minute
Beating rate of human cardiomyocytes (human cardiomyocytes [3]; 50 μM, 4 h): 0 ± 0 beats/minute
Beating rate of human cardiomyocytes (human cardiomyocytes [3]; 50 μM, 8 h): 0 ± 0 beats/minute
Beating rate of human cardiomyocytes (human cardiomyocytes [3]; 50 μM, 12 h): 32.0 beats/minute
Beating rate of human cardiomyocytes (human cardiomyocytes [3]; 50 μM, 24 h): 34.0 ± 0 beats/minute
Beating rate of human cardiomyocytes (human cardiomyocytes [3]; 50 μM, 48 h): 0 ± 0 beats/minute
rhythm of cardiomyocytes (observation) (human cardiomyocytes [3]; 50 μM, beating resumed briefly at 12 and 24 h): very unstable rhythm
Intracellular concentration: Prodrugs [4]: 4,100 ± 569 pmol/10^6 cells
Intracellular concentration: Prodrugs (Huh-7 cells): 2,900 ± 358 pmol/10^6 cells
parent prodrug level, times the level observed for DAPN-PD (Huh-7 cells): 17 times
parent prodrug level, times the level observed for IDX-184 (Huh-7 cells): 260 times
Intracellular concentration: Prodrugs (primary rat hepatocytes): 52 pmol/10^6 cells
Intracellular concentration: NTP (triphosphate of N) [5]: undetectable and BLOQ
Intracellular concentration: Prodrugs [5]: 880 ± 135 pmol/10^6 cells
Intracellular concentration: Prodrugs [6]: 150 ± 19 pmol/10^6 cells
Intracellular concentration: Prodrugs (HepG2 cells): 2,400 ± 9 pmol/10^6 cells
parent prodrug level, times the level observed for DAPN-PD (HepG2 cells): 6 times
parent prodrug level, times the level observed for IDX-184 (HepG2 cells): 110 times
Intracellular concentration: Prodrugs (primary dog hepatocytes): 2,200 ± 68 pmol/10^6 cells
levels of 2’-C-Me-GTP in the heart and kidney (monkey heart and kidney): 2,610–4,280 ng/mL

CC(C)OC(=O)[C@H](C)N[P@](=O)(OC[C@H]1O[C@@H](n2ccc(=O)[nH]c2=O)[C@](C)(F)[C@@H]1O)Oc1ccccc1 [Sofosbuvir, sofosbuvir]
Intracellular concentration in human cardiomyocytes: Prodrugs (human cardiomyocytes [1]; 4 h): 56 ± 3 pmol/10^6 cells
Intracellular concentration in human cardiomyocytes: Prodrugs (human cardiomyocytes [1]; 8 h): 42 ± 4 pmol/10^6 cells
Beating rate of human cardiomyocytes (human cardiomyocytes [3]; 2 μM, 2 h): 36.5 ± 2.1 beats/minute
Beating rate of human cardiomyocytes (human cardiomyocytes [3]; 2 μM, 4 h): 35.0 ± 1.4 beats/minute
Beating rate of human cardiomyocytes (human cardiomyocytes [3]; 2 μM, 8 h): 38.5 ± 0.7 beats/minute
Beating rate of human cardiomyocytes (human cardiomyocytes [3]; 2 μM, 12 h): 36.5 ± 0.7 beats/minute
Beating rate of human cardiomyocytes (human cardiomyocytes [3]; 2 μM, 24 h): 33.0 ± 0 beats/minute
Beating rate of human cardiomyocytes (human cardiomyocytes [3]; 2 μM, 48 h): 25.5 ± 0.7 beats/minute
Beating rate of human cardiomyocytes (human cardiomyocytes [3]; 10 μM, 2 h): 34.0 ± 1.4 beats/minute
Beating rate of human cardiomyocytes (human cardiomyocytes [3]; 10 μM, 4 h): 33.0 ± 1.4 beats/minute
Beating rate of human cardiomyocytes (human cardiomyocytes [3]; 10 μM, 8 h): 35.0 ± 1.4 beats/minute
Beating rate of human cardiomyocytes (human cardiomyocytes [3]; 10 μM, 12 h): 33.5 ± 0.7 beats/minute
Beating rate of human cardiomyocytes (human cardiomyocytes [3]; 10 μM, 24 h): 30.0 ± 0 beats/minute
Beating rate of human cardiomyocytes (human cardiomyocytes [3]; 10 μM, 48 h): 23.0 ± 0 beats/minute
Beating rate of human cardiomyocytes (human cardiomyocytes [3]; 50 μM, 2 h): 32.5 ± 0.7 beats/minute
Beating rate of human cardiomyocytes (human cardiomyocytes [3]; 50 μM, 4 h): 32.0 ± 0 beats/minute
Beating rate of human cardiomyocytes (human cardiomyocytes [3]; 50 μM, 8 h): 34.5 ± 0.7 beats/minute
Beating rate of human cardiomyocytes (human cardiomyocytes [3]; 50 μM, 12 h): 33.0 ± 1.4 beats/minute
Beating rate of human cardiomyocytes (human cardiomyocytes [3]; 50 μM, 24 h): 29.5 ± 0.7 beats/minute
Beating rate of human cardiomyocytes (human cardiomyocytes [3]; 50 μM, 48 h): 23.5 ± 0.7 beats/minute
change in beating rate or rhythm of cardiomyocytes (observation) (human cardiomyocytes [3]; [7]): no apparent change in beating rate or rhythm
